Test results as given in article PMC3999706 (Biochemistry, 2013).
Values joined by “and” are separate entries in the source; they are usually repeats but may differ in a detail not shown here. Equal entries are not always repeated. Where two headings read alike, the source gives them in different places.

How the values were obtained:
Fe(II) Vc H-NOX [1] = assay: Stopped-flow kinetics and affinity of gaseous ligand binding to Fe; design: species or system Vibrio cholerae; conditions: for koff / Kd: Fe(II) Vc H-NOX, NO: 6c complex; for koff: displacement method; for Kd: calculated from kon and koff; for koff of 5c Vc H-NOX-NO complex, fast phase / koff of 5c Vc H-NOX-NO complex, slow phase: displacement with CO/dithionite
sGC = conditions: 6c complex, ref [5], cited from earlier work
Ferrous Ns H-NOX = conditions: ref [5], cited from earlier work
Fe(III) Vc H-NOX = Fe(III) Vc H-NOX (Vibrio cholerae, UniProt Q9KLM3); assay: biochemical; format: binding
Fe(II) Vc H-NOX [2] = assay: Autoxidation of Fe; format: biochemical, Vibrio cholerae
Method in brief: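 Recombinant Vc H-NOX was expressed in E. coli Rosetta 2(DE3)pLysS (heme and δ-aminolevulinic acid supplemented, IPTG, 48 h at 20 °C) and purified on TALON resin. The anaerobic Fe(II) protein was mixed with O2 by stopped-flow in 20 mM HEPES pH 7.3, 50 mM NaCl, 10% glycerol. Spectral changes were followed by diode-array over 65.5 s, and kobs was taken from single-exponential fits under pseudo-first-order conditions.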

Fe(II) Ns H-NOX = conditions: ref [14]; cited from earlier work
[3] = estimated by computer simulation of A420 time courses

Question: For `[C-]#[O+]` [CO, Carbon monoxide], which koff (Fe(II) Vc H-NOX [1]; 24 °C) is on record?
Answer: The koff was 0.85 s⁻¹.

Question: What about the Kd (Fe(II) Vc H-NOX [1]) of the same molecule?
Answer: The Kd was 770 nM.

Question: What about the Kd (sGC; read-out: affinity of CO for sGC (KD)) of the same molecule?
Answer: The Kd was 260 µM.

Question: What about the Kd (Ferrous Ns H-NOX; read-out: KD(CO) of ferrous Ns H-NOX) of the same molecule?
Answer: Its Kd is 1.4 µM.

Question: Which Kd (Fe(III) Vc H-NOX) does the source give for `c1c[nH]cn1` [Im, imidazole] here?
Answer: The Kd was 4.2 mM.

Question: What does the source list for `O=O` [O2]?
Answer: second order reaction rate constant (slope of kobs versus [O2]) (Fe(II) Vc H-NOX [2]; 3 μM Fe(II) Vc H-NOX, 100-600 μM O2, 24 °C, A429): 4.8 M⁻¹ s⁻¹; autoxidation rate of Fe(II) Vc H-NOX to ferric state (k4) (Fe(II) Vc H-NOX [2]; k4 = slope × KD(O2)): 0.06 s^−1 and ~ 0.06 s^−1; Kd (Ferrous Ns H-NOX; read-out: KD for O2 of Ns H-NOX, measured using a high pressure cell): 13000 µM; autoxidation rate of Fe(II) Ns H-NOX (Fe(II) Ns H-NOX): ~ 0.05 hr^−1 and 0.05 hr^−1

Question: With nitric oxide [NO] as the molecule, how does the koff (Fe(II) Vc H-NOX [1]; 24 °C) read?
Answer: The koff was 0.3 s⁻¹.

Question: And the Kd (Fe(II) Vc H-NOX [1])?
Answer: Its Kd is 0.27 nM.

Question: And the “k1 (second NO binding to 6c complex)” value (Fe(II) Vc H-NOX [1]; [3])?
Answer: The value was 2.5e+07 M⁻¹ s⁻¹.

Question: And the “k-1 (dissociation of quaternary complex)” value (Fe(II) Vc H-NOX [1]; [3])?
Answer: Its value is 4500 s⁻¹.

Question: And the “k2 (limiting rate of 5c heme-NO complex formation)” value (Fe(II) Vc H-NOX [1]; excess NO, hyperbolic fit of kobs versus [NO], 24 °C)?
Answer: The value was 720 s⁻¹.

Question: And the “koff of 5c Vc H-NOX-NO complex, fast phase” value (Fe(II) Vc H-NOX [1]; excess NO, 29% overall reaction)?
Answer: Its value is 0.01 s⁻¹.

Question: And the “koff of 5c Vc H-NOX-NO complex, slow phase” value (Fe(II) Vc H-NOX [1]; excess NO, 71% overall reaction)?
Answer: The value was 0.001 s⁻¹.

Question: And the “overall conversion rate of 6c to 5c Vc H-NOX-NO complex” value (Fe(II) Vc H-NOX [1]; stoichiometric NO (2.5 μM each), 24 °C, global analysis)?
Answer: Its value is ~ 0.01 s^−1.

Question: And the “koff of 5c Vc H-NOX-NO complex, fast phase” value (Fe(II) Vc H-NOX [1]; stoichiometric NO, 16% overall reaction)?
Answer: The value was 0.01 s⁻¹.

Question: What about the “koff of 5c Vc H-NOX-NO complex, slow phase” value (Fe(II) Vc H-NOX [1]; stoichiometric NO, 84% overall reaction) of the same molecule?
Answer: Its value is 0.001 s⁻¹.

Question: What about the “k-2 (re-association of NO with 5c Vc H-NOX)” value (Fe(II) Vc H-NOX [1]; y-intercept of kobs versus low [NO]) of the same molecule?
Answer: The value was 1.9 s⁻¹.

Question: And the Kd (sGC; read-out: affinity of NO for sGC (KD))?
Answer: Its Kd is 0.054 µM.

Question: What about the Kd (Ferrous Ns H-NOX; read-out: KD(NO) of ferrous Ns H-NOX) of the same molecule?
Answer: The Kd was 0.00017 µM.
